Columns and labels:
Type in all cases: functional
[1] = Cytotoxicity against human NCI-ADR-RES cells assessed as cell growth at 10 uM after 48 hrs by SRB assay; details: read-out: Activity
Procedure, shortened: (§1)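 NCI-60 single-dose screen. Cell lines grown in RPMI 1640 with 5% FBS and 2 mM L-glutamine, plated at 5000–40,000 cells/well according to doubling time, then preincubated 24 h at 37 °C in 5% CO2. Compounds dissolved in DMSO, tested at 10^-5 M for 48 h. Adherent cells fixed with cold TCA (10% final) and stained with 0.4% SRB in 1% acetic acid. Growth expressed as percent of untreated control.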

MCF7 = experiment: Cytotoxicity against human MCF7 cells assessed as cell growth at 10 uM after 48 hrs by SRB assay; details: MCF7, 48 h, read-out: Activity; procedure, shortened: as §1
NCI-H23 = experiment: Cytotoxicity against human NCI-H23 cells assessed as cell growth at 10 uM after 48 hrs by SRB assay; details: NCI-H23, 48 h, read-out: Activity; procedure, shortened: as §1
SR = experiment: Cytotoxicity against human SR cells assessed as cell growth at 10 uM after 48 hrs by SRB assay; details: read-out: Activity
Procedure, shortened: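 Leukemia line, NCI-60 single-dose screen at 10^-5 M. Cells are grown in RPMI 1640 with 5% FBS and 2 mM L-glutamine, plated by doubling time, and preincubated 24 h at 37 °C with 5% CO2. After 48 h drug exposure, settled cells are fixed with 80% TCA (final 16%) and stained with SRB. Percent growth is calculated against untreated control and time-zero plates.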

HCC 2998 = experiment: Cytotoxicity against human HCC2998 cells assessed as cell growth at 10 uM after 48 hrs by SRB assay; details: HCC 2998, 48 h, read-out: Activity; procedure, shortened: as §1
KM12 = experiment: Cytotoxicity against human KM12 cells assessed as cell growth at 10 uM after 48 hrs by SRB assay; details: KM12, 48 h, read-out: Activity; procedure, shortened: as §1
[2] = Cytotoxicity against human UO31 cells assessed as cell growth at 10 uM after 48 hrs by SRB assay; details: UO-31, 48 h, read-out: Activity
Procedure, shortened: (§2)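 NCI-60 single-dose screen at 10^-5 M. Adherent lines are grown in RPMI 1640 with 5% FBS and 2 mM L-glutamine, seeded at 5000–40,000 cells/well by doubling time, and preincubated 24 h at 37 °C in 5% CO2. Drug is added from DMSO stock diluted in medium, then 48 h. Cells are fixed in cold TCA (final 10%) for 60 min and stained with 0.4% SRB in 1% acetic acid. Growth is expressed as % of untreated control using time-zero plates.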

A498 = experiment: Cytotoxicity against human A498 cells assessed as cell growth at 10 uM after 48 hrs by SRB assay; details: A498, 48 h, read-out: Activity; procedure, shortened: as §1
NCI-H226 = experiment: Cytotoxicity against human NCI-H226 cells assessed as cell growth at 10 uM after 48 hrs by SRB assay; details: NCI-H226, 48 h, read-out: Activity; procedure, shortened: as §1
[3] = Cytotoxicity against human OVCAR4 cells assessed as cell growth at 10 uM after 48 hrs by SRB assay; details: OVCAR-4, 48 h, read-out: Activity; procedure, shortened: as §1
SK-MEL-2 = experiment: Cytotoxicity against human SK-MEL-2 cells assessed as cell growth at 10 uM after 48 hrs by SRB assay; details: SK-MEL-2, 48 h, read-out: Activity; procedure, shortened: as §1
BT-549 = experiment: Cytotoxicity against human BT549 cells assessed as cell growth at 10 uM after 48 hrs by SRB assay; details: BT-549, 48 h, read-out: Activity; procedure, shortened: as §1
SF-539 = experiment: Cytotoxicity against human SF539 cells assessed as cell growth at 10 uM after 48 hrs by SRB assay; details: SF-539, 48 h, read-out: Activity; procedure, shortened: as §1
A549 = experiment: Cytotoxicity against human A549 cells assessed as cell growth at 10 uM after 48 hrs by SRB assay; details: A549, 48 h, read-out: Activity; procedure, shortened: as §1
MOLT-4 = experiment: Cytotoxicity against human MOLT4 cells assessed as cell growth at 10 uM after 48 hrs by SRB assay; details: MOLT-4, 48 h, read-out: Activity; procedure, shortened: as §1
LOX IMVI = experiment: Cytotoxicity against human LOXIMVI cells assessed as cell growth at 10 uM after 48 hrs by SRB assay; details: read-out: Activity; procedure, shortened: as §1
SNB-19 = experiment: Cytotoxicity against human SNB19 cells assessed as cell growth at 10 uM after 48 hrs by SRB assay; details: SNB-19, 48 h, read-out: Activity; procedure, shortened: as §1
PC-3 = experiment: Cytotoxicity against human PC3 cells assessed as cell growth at 10 uM after 48 hrs by SRB assay; details: PC-3, 48 h, read-out: Activity; procedure, shortened: as §1
SF-268 = experiment: Cytotoxicity against human SF268 cells assessed as cell growth at 10 uM after 48 hrs by SRB assay; details: SF-268, 48 h, read-out: Activity; procedure, shortened: as §1
OVCAR-8 = experiment: Cytotoxicity against human OVCAR8 cells assessed as cell growth at 10 uM after 48 hrs by SRB assay; details: OVCAR-8, 48 h, read-out: Activity; procedure, shortened: as §1
MDA-MB-231 = experiment: Cytotoxicity against human MDA-MB-231 cells assessed as cell growth at 10 uM after 48 hrs by SRB assay; details: MDA-MB-231, 48 h, read-out: Activity; procedure, shortened: as §1
COLO 205 = experiment: Cytotoxicity against human COLO205 cells assessed as cell growth at 10 uM after 48 hrs by SRB assay; details: COLO 205, 48 h, read-out: Activity; procedure, shortened: as §1
SW-620 = experiment: Cytotoxicity against human SW620 cells assessed as cell growth at 10 uM after 48 hrs by SRB assay; details: SW-620, 48 h, read-out: Activity; procedure, shortened: as §2
HT-29 = experiment: Cytotoxicity against human HT-29 cells assessed as cell growth at 10 uM after 48 hrs by SRB assay; details: HT-29, 48 h, read-out: Activity; procedure, shortened: as §1
MDA-MB-435 = experiment: Cytotoxicity against human MDA-MB-435 cells assessed as cell growth at 10 uM after 48 hrs by SRB assay; details: MDA-MB-435, 48 h, read-out: Activity; procedure, shortened: as §1
ACHN = experiment: Cytotoxicity against human ACHN cells assessed as cell growth at 10 uM after 48 hrs by SRB assay; details: read-out: Activity; procedure, shortened: as §1
CAKI-1 = experiment: Cytotoxicity against human CAKI-1 cells assessed as cell growth at 10 uM after 48 hrs by SRB assay; details: CAKI-1, 48 h, read-out: Activity; procedure, shortened: as §1
K562 = experiment: Cytotoxicity against human K562 cells assessed as cell growth at 10 uM after 48 hrs by SRB assay; details: K562, 48 h, read-out: Activity; procedure, shortened: as §1
[4] = Cytotoxicity against human UACC257 cells assessed as cell growth at 10 uM after 48 hrs by SRB assay; details: UACC-257, 48 h, read-out: Activity; procedure, shortened: as §2
IGROV-1 = experiment: Cytotoxicity against human IGROV1 cells assessed as cell growth at 10 uM after 48 hrs by SRB assay; details: IGROV-1, 48 h, read-out: Activity; procedure, shortened: as §1
NCI-H322M = experiment: Cytotoxicity against human NCI-H322M cells assessed as cell growth at 10 uM after 48 hrs by SRB assay; details: read-out: Activity; procedure, shortened: as §1

Structure (SMILES) | growth at 10 µM [1] [%] | growth at 10 µM (MCF7) [%] | growth at 10 µM (NCI-H23) [%] | growth at 10 µM (SR) [%] | growth at 10 µM (HCC 2998) [%] | growth at 10 µM (KM12) [%] | growth at 10 µM [2] [%] | growth at 10 µM (A498) [%] | growth at 10 µM (NCI-H226) [%] | growth at 10 µM [3] [%] | growth at 10 µM (SK-MEL-2) [%] | growth at 10 µM (BT-549) [%] | growth at 10 µM (SF-539) [%] | growth at 10 µM (A549) [%] | growth at 10 µM (MOLT-4) [%] | growth at 10 µM (LOX IMVI) [%] | growth at 10 µM (SNB-19) [%] | growth at 10 µM (PC-3) [%] | growth at 10 µM (SF-268) [%] | growth at 10 µM (OVCAR-8) [%] | further results
CC1=NN(c2cn3c(-c4ccc(Cl)cc4)csc3n2)C(=O)C1 | 100 | 93.5 | 92 | 73.3 | 100 | 105 | 80.9 | 74.1 | 95.4 | 77.2 | 104 | 101 | 94.7 | 79.6 | 65.8 | 96.8 | 88 | 79.4 | 96.3 | 94.2 | growth at 10 µM (MDA-MB-231): 96.5%; growth at 10 µM (COLO 205): 103%; growth at 10 µM (SW-620): 99.3%; growth at 10 µM (HT-29): 85.7%; growth at 10 µM (MDA-MB-435): 87.4%; growth at 10 µM (ACHN): 89.1%; growth at 10 µM (CAKI-1): 79.3%; growth at 10 µM (K562): 71.4%; growth at 10 µM [4]: 94.9%; growth at 10 µM (IGROV-1): 99.3%; growth at 10 µM (NCI-H322M): 99.8%
O=C1CC(=O)N(c2cn3c(-c4ccc(Cl)cc4)csc3n2)N1 | 99.3 | 89 | 97.8 | 74 | 102 | 106 | 111 | 75.2 | 103 | 87.4 | 101 | 95.3 | 101 | 88.9 | 79 | 96.5 | 90.2 | 90 | 105 | 101 | growth at 10 µM (MDA-MB-231): 107%; growth at 10 µM (COLO 205): 101%; growth at 10 µM (SW-620): 104%; growth at 10 µM (HT-29): 91.3%; growth at 10 µM (MDA-MB-435): 93.7%; growth at 10 µM (ACHN): 102%; growth at 10 µM (CAKI-1): 78.9%; growth at 10 µM (K562): 88.1%; growth at 10 µM [4]: 103%; growth at 10 µM (IGROV-1): 117%; growth at 10 µM (NCI-H322M): 83.3%
Cc1cc(C)n(-c2cn3c(-c4ccccc4)csc3n2)n1 | 95.5 | 88.7 | 95.4 | 80.9 | 105 | 104 | 59.2 | 111 | 88.3 | 93 | 97.6 | 95.3 | 94 | 99 | 93.9 | 91.9 | 96.5 | 88.7 | 98.4 | 95.9 | growth at 10 µM (MDA-MB-231): 86.3%; growth at 10 µM (COLO 205): 106%; growth at 10 µM (SW-620): 102%; growth at 10 µM (HT-29): 97.6%; growth at 10 µM (MDA-MB-435): 96.9%; growth at 10 µM (ACHN): 83.8%; growth at 10 µM (CAKI-1): 77.4%; growth at 10 µM (K562): 76.8%; growth at 10 µM [4]: 105%; growth at 10 µM (IGROV-1): 76.5%; growth at 10 µM (NCI-H322M): 91.1%
O=C1CN2C(c3ccc(Cl)cc3)=CSC2=N1 | 102 | 90.9 | 104 | 77.8 | 101 | 100 | 92.7 | 70.2 | 110 | 90.3 | 98.2 | 89 | 94.8 | 92.5 | 79.1 | 98.9 | 100 | 101 | 100 | 96 | growth at 10 µM (MDA-MB-231): 102%; growth at 10 µM (COLO 205): 108%; growth at 10 µM (SW-620): 101%; growth at 10 µM (HT-29): 88.4%; growth at 10 µM (MDA-MB-435): 87.8%; growth at 10 µM (ACHN): 95%; growth at 10 µM (CAKI-1): 81.3%; growth at 10 µM (K562): 79.7%; growth at 10 µM [4]: 96.3%; growth at 10 µM (IGROV-1): 95.2%; growth at 10 µM (NCI-H322M): 93.8%
Cc1ccc(-c2csc3nc(-n4nc(C)cc4C)cn23)cc1 | 98.5 | 89.7 | 93.3 | 81 | 107 | 108 | 94.4 | 103 | 94.8 | 97.8 | 125 | 125 | 109 | 98.6 | 98.4 | 92.8 | 100 | 84.7 | 112 | 96 | growth at 10 µM (MDA-MB-231): 88.8%; growth at 10 µM (COLO 205): 106%; growth at 10 µM (SW-620): 106%; growth at 10 µM (HT-29): 104%; growth at 10 µM (MDA-MB-435): 94.6%; growth at 10 µM (ACHN): 90.7%; growth at 10 µM (CAKI-1): 83.5%; growth at 10 µM (K562): 109%; growth at 10 µM [4]: 108%; growth at 10 µM (IGROV-1): 107%; growth at 10 µM (NCI-H322M): 96.4%
CC1=NN(c2cn3c(-c4ccc(C)cc4)csc3n2)C(=O)C1 | 99.3 | 91.8 | 95.5 | 73.3 | 103 | 104 | 71.6 | 99.2 | 89.7 | 99.9 | 114 | 111 | 102 | 98.3 | 78.9 | 93 | 100 | 75.3 | 111 | 102 | growth at 10 µM (MDA-MB-231): 79%; growth at 10 µM (COLO 205): 106%; growth at 10 µM (SW-620): 105%; growth at 10 µM (HT-29): 118%; growth at 10 µM (MDA-MB-435): 83.6%; growth at 10 µM (ACHN): 96.9%; growth at 10 µM (CAKI-1): 84.5%; growth at 10 µM (K562): 80.5%; growth at 10 µM [4]: 100%; growth at 10 µM (IGROV-1): 101%; growth at 10 µM (NCI-H322M): 105%

From ChEMBL document CHEMBL3120060, “Synthesis, in vitro anticancer evaluation and in silico studies of novel imidazo[2,1-b]thiazole derivatives bearing pyrazole moieties” (2014)
